From ChEMBL document CHEMBL3407477, “Synthesis and biological evaluation of compact, conformationally constrained bifunctional opioid agonist - neurokinin-1 antagonist peptidomimetics” (Eur J Med Chem, 2015)
The source made the active and inactive calls.

Experiments:
[1] = species: Rattus norvegicus; assay: Antiallodynic effect in Wistar rat chronic constriction injury model at 0.1 to 1 nmol, it measured 7 days post CCI challenge by Von Frey test; type: functional, organism-based
In short: (§1)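 Male Wistar rats (300-350 g) with i.t. catheters (L4-L6) had CCI made by four loose silk ligatures on the right sciatic nerve. On day 7 they received a single i.t. dose in water for injection. Mechanical allodynia was measured 30 min later with an automatic von Frey device (0.5-26 g) on the midplantar hind paw. Data are %MPE, 6-12 rats/group, ANOVA with Bonferroni.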

[2] = tested on: Rattus norvegicus; assay: Antinociceptive activity in it dosed Wistar rat after 30 mins by tail flick test; type: functional
In short: (§2)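 Naive male Wistar rats (250-300 g) with i.t. catheters received a single i.t. injection in water for injection (5 µl plus 10 µl flush), 7 days after catheter implantation. Tail-flick latency to a light-bulb heat stimulus at two-thirds of tail length was read 30 min post-dose (timepoints up to 180 min), with a 9 s cut-off. Data are %MPE = (TL-BL)/(cut-off-BL)×100, 7-12 rats/group, ANOVA with Bonferroni.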

[3] = tested on: Rattus norvegicus; assay: Antiallodynic effect in Wistar rat chronic constriction injury model assessed as tolerance to neuropathic pain at 1 nmol, it qd for 6 days administered from 7 days post CCI challenge to day 13 by cold plate test; type: functional, organism-based
In short: (§3)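 CCI Wistar rats received once-daily i.t. injections (morphine 3.5 nmol, hybrids 1 nmol, in water for injection) from day 7 to day 13 after CCI. Von Frey and 5 °C cold plate tests were run 30 min after each dose. Data are %MPE and AUC, 12-16 rats/group, ANOVA with Bonferroni.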

[4] = species: Rattus norvegicus; assay: Selectivity ratio of Ki for rat brain DOR to Ki for rat brain MOR
[5] = tested on: Rattus norvegicus; assay: Antiallodynic effect in Wistar rat chronic constriction injury model assessed as tolerance to neuropathic pain at 1 nmol, it qd for 6 days administered from 7 days post CCI challenge to day 13 by Von Frey test; type: functional, organism-based; in short: as §3
[6] = tested on: Rattus norvegicus; assay: Antiallodynic effect in it dosed Wistar rat measured 7 days post CCI challenge by Von Frey test; type: functional; in short: as §1
[7] = species: Rattus norvegicus; assay: Toxicity in Wistar rat chronic constriction injury model at 1 nmol, it measured 7 days post CCI challenge; type: organism-based; settings: in vivo, icv_or_intrathecal, 168 h
[8] = tested on: Rattus norvegicus; assay: Antiallodynic effect in Wistar rat chronic constriction injury model assessed as cross tolerance developement pretreated with morphine at 3.5 nmol, it qd for 6 days administered from 7 days post CCI challenge to day 13 measured 30 mins post compound challenge by Von Frey test; type: functional, organism-based
In short: (§4)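 CCI Wistar rats were made tolerant by 6 days of once-daily i.t. dosing (morphine 3.5 nmol or hybrid 1 nmol). On day 13 they received a single i.t. challenge (morphine 3.5 nmol or hybrid 1 nmol) against repeated-vehicle controls. Von Frey and cold plate tests were run 30 min later. Data are %MPE, 6-8 rats/group, ANOVA with Bonferroni.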

[9] = tested on: Rattus norvegicus; assay: Toxicity in Wistar rat assessed as death at 9.5 nmol, iv; type: organism-based; settings: in vivo
[10] = species: Rattus norvegicus; assay: Antinociceptive activity in Wistar rat at 0.1 nmol, it after 30 mins by tail flick test; type: functional; in short: as §2
[11] = species: Rattus norvegicus; assay: Antiallodynic effect in Wistar rat chronic constriction injury model at 1 nmol, it measured 7 days post CCI challenge by Von Frey test; type: functional; in short: as §1
[12] = species: Rattus norvegicus; assay: Antinociceptive activity in Wistar rat at 0.1 to 11 nmol, it after 30 mins to 2 hrs by tail flick test; type: functional, organism-based
[13] = species: Rattus norvegicus; assay: Reduction of hyperalgesia in Wistar rat chronic constriction injury model at 1 nmol, it measured 7 days post CCI challenge by cold plate test; type: functional, organism-based
In short: (§5)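 In catheterized male Wistar rats with sciatic CCI, a single i.t. dose in water for injection was given on day 7. Thermal hyperalgesia was measured 30 min later as latency to hind-paw shake on a 5 °C cold plate. Data are %MPE, 6-12 rats/group, ANOVA with Bonferroni.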

[14] = tested on: Rattus norvegicus; assay: Toxicity in Wistar rat assessed as seizures at 9.5 nmol, iv; type: organism-based; settings: in vivo
[15] = tested on: Rattus norvegicus; assay: Reduction of hyperalgesia in it dosed Wistar rat measured 7 days post CCI challenge by cold plate test; type: functional; in short: as §5
[16] = species: Rattus norvegicus; assay: Toxicity in Wistar rat chronic constriction injury model at 11 nmol, it measured 7 days post CCI challenge; type: organism-based; settings: in vivo, icv_or_intrathecal, 168 h
[17] = species: Rattus norvegicus; assay: Antinociceptive activity in Wistar rat at 1 nmol, it after 30 mins by tail flick test; type: functional; in short: as §2
[18] = tested on: Rattus norvegicus; assay: Antiallodynic effect in Wistar rat chronic constriction injury model assessed as cross tolerance developement pretreated with morphine at 3.5 nmol, it qd for 6 days administered from 7 days post CCI challenge to day 13 measured 30 mins post compound challenge by cold plate test; type: functional, organism-based; in short: as §4

SMILES: Cc1cc(O)cc(C)c1C[C@H](N)C(=O)N[C@H](CCCNC(=N)N)C(=O)N[C@H]1Cc2ccccc2CN(CCC(=O)N(C)Cc2ccccc2)C1=O
- Activity [1]: Active
- ED50 [2]: 2.78 nmol
- Activity [3]: Active
- Ratio Ki [4]: 3.5
- Activity [5]: Active
- ED50 [6]: 0.24 nmol
- Activity [7]: Non-toxic
- Activity [8]: inactive
- Activity [9]: Non-toxic
- MPE [10]: 8.9%
- MPE [11]: 80%
- Activity [12]: Active
- Activity [13]: Active
- Activity [14]: Non-toxic
- ED50 [15]: 0.34 nmol
- Activity [16]: Toxic
- MPE [17]: 30%
- Activity [18]: inactive
